Results published in ChEMBL document CHEMBL1140411, “Deoxyuridine triphosphate nucleotidohydrolase as a potential antiparasitic drug target” (J Med Chem, 2005).

Experiments:
[1] = target: T1, dUTP pyrophosphatase (Plasmodium falciparum 3D7) (UniProt Q8II92); experiment: Selectivity index for Plasmodium falciparum deoxyuridine 5'-triphosphate nucleotidohydrolase defined as (Ki Human)/(Ki Plasmodium falciparum)
T1 sequence (whole entry): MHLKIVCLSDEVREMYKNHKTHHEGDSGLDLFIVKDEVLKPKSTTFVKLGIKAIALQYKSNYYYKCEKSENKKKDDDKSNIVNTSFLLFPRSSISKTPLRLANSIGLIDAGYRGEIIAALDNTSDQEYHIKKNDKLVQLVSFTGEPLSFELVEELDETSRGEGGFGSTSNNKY
Procedure, shortened: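 Ratio of human dUTPase Ki to P. falciparum dUTPase Ki. Both Ki values came from stopped-flow pH-indicator assays following dUTP hydrolysis, with Ki derived from the dependence of apparent KM on inhibitor concentration.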

[2] = target: T2, dUTP pyrophosphatase (Plasmodium falciparum 3D7, UniProt Q8II92); experiment: Inhibitory constant against Plasmodium falciparum deoxyuridine 5'-triphosphate nucleotidohydrolase expressed in Escherichia coli BL21 (DE3) cells
T2 sequence (Q8II92 whole entry): T1 sequence (whole entry)
Procedure, shortened: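 Recombinant PfdUTPase expressed in E. coli BL21(DE3) and purified by phosphocellulose and gel filtration to ~96% purity. Continuous stopped-flow assay following proton release with cresol red/bicine (50:2000 µM, 573 nm). Mix: 30 nM enzyme, 50 µM dUTP, 5 mM MgCl2, 2.5 mM DTT, 1.25 mg/mL BSA, 100 mM KCl. KMapp from integrated Michaelis-Menten fits, plotted against [I] to give Ki.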

[3] = target: T3, Deoxyuridine 5'-triphosphate nucleotidohydrolase, mitochondrial (Homo sapiens, UniProt P33316); experiment: Inhibitory constant against human deoxyuridine 5'-triphosphate nucleotidohydrolase expressed in Escherichia coli BL21 (DE3) cells
T3 sequence (P33316 whole entry): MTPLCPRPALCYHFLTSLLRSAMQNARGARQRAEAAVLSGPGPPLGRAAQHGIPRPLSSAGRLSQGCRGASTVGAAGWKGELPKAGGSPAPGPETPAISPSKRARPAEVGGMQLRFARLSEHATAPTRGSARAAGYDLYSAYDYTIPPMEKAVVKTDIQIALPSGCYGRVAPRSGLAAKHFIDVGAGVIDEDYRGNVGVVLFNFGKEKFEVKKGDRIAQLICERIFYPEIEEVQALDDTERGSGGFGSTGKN
Procedure, shortened: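 Human dUTPase expressed in E. coli BL21(DE3) and purified like the Plasmodium enzyme (phosphocellulose, then gel filtration). dUTP hydrolysis followed continuously by stopped-flow as pH-indicator absorbance (cresol red/bicine, 50:2000 µM, 573 nm). Apparent KM from integrated Michaelis-Menten fits at each inhibitor concentration; Ki from linear KMapp versus [I].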

[4] = system: Plasmodium falciparum; experiment: In vitro inhibitory activity against Plasmodium falciparum as [3H]hypoxanthine (50 uL) incorporation at 37C; assay type: functional, organism-based
[5] = target: T4, dUTP pyrophosphatase (Leishmania major, UniProt O15826); experiment: Inhibitory constant against Leishmania major deoxyuridine 5'-triphosphate nucleotidohydrolase
T4 sequence (O15826 whole entry): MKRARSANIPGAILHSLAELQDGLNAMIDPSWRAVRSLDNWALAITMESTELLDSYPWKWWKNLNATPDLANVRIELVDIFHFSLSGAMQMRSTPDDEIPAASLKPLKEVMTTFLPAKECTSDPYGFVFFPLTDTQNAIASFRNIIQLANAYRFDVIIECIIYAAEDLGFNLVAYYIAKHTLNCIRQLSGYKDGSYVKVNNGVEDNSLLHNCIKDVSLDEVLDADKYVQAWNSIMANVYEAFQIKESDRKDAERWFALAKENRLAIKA

[6] = system: Trypanosoma cruzi; experiment: In vitro growth inhibitory activity against Trypanosoma cruzi in rat L-6 cells upon incubation at 37 degrees C in 5% CO2 atmosphere for 4 days; assay type: functional, organism-based; details: L6, 96 h
Procedure, shortened: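 L-6 cells seeded at 2000 cells/well in RPMI 1640 with 10% FBS and 2 mM L-glutamine. After 24 h, 5000 T. cruzi Tulahuen C2C4 LacZ trypomastigotes added with serial drug dilutions, then 4 days at 37 °C, 5% CO2. CPRG/Nonidet substrate added and colour read at 540 nm after 2-4 h. IC50 from sigmoidal curve. Twice independently, in duplicate.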

[7] = system: Trypanosoma brucei rhodesiense; experiment: Inhibitory constant against Trypanosoma brucei rhodesiense upon incubation with the compound at 37 degrees C under a 5% CO2 atmosphere for 72 hours; assay type: functional, organism-based
[8] = system: Leishmania donovani; experiment: In vitro growth inhibitory activity against Leishmania donovani amastigotes at 37 degrees C under a 5% CO2 atmosphere for 96 hours; assay type: functional, organism-based
Procedure, shortened: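 Mouse peritoneal macrophages in RPMI 1640 with 10% heat-inactivated FBS, infected after 24 h with L. donovani amastigotes at 3:1 (amastigote:macrophage). Free amastigotes washed out at 4 h. Next day, drug-containing medium added for 96 h at 37 °C, 5% CO2. Slides methanol-fixed and Giemsa-stained. Percentage of infected macrophages scored microscopically versus control; IC50 by linear regression. Twice independently, in duplicate.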

[9] = system: L6; experiment: In vitro cytotoxicity aganist rat skeletal myoblasts (L-6 cells) after 72 hours; assay type: functional, cell-based; details: L6, 72 h
Procedure, shortened: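 L-6 rat skeletal myoblasts seeded at 4 × 10^4 cells/mL in RPMI 1640 with 10% FBS and 2 mM L-glutamine. After 24 h, medium replaced with a serial drug dilution, then 72 h at 37 °C, 5% CO2. Alamar Blue added for a further 2-4 h. Fluorescence read at ex 536/em 588 nm. Run twice independently, in duplicate.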

Structure (SMILES) | SI [1] | Ki [2] [µM] | Ki [3] [µM] | IC50 [4] [µM] | Ki [5] [µM] | IC50 [6] [µM] | IC50 [7] [µM] | IC50 [8] [µM] | IC50 [9] [µM]
O=C(NCC1OC(n2ccc(=O)[nH]c2=O)CC1O)C12CC3CC(CC(C3)C1)C2 (stereo unspecified) | > 2 | 426 | > 1000 | > 13 | > 1000 | > 231 | > 231 |  | 
O=c1ccn([C@H]2C[C@H](O)[C@@H](COC(c3ccccc3)(c3ccccc3)c3ccccc3)O2)c(=O)[nH]1 | 10 |  | 18 |  | > 1000 | 306 | 24 | > 64 | 
O=c1ccn([C@H]2C=C[C@@H](CO)O2)c(=O)[nH]1 | > 3 | 298 | > 1000 | 214 | > 1000 | 170 | 72 |  | 
CC(C)(C)[Si](C)(C)O[C@H]1C[C@H](n2ccc(=O)[nH]c2=O)O[C@@H]1COS(N)(=O)=O | 3.7 | 88 | 324 | 40 | > 1000 | 160 | 104 | > 7 | 
CCOP(=O)(CC(=O)NCC1OC(n2ccc(=O)[nH]c2=O)CC1O)OCC (stereo unspecified) | > 3 | 324 | > 1000 | 78 | > 1000 | > 222 | 41 | 29 | 
CC(C)(C)[Si](C)(C)OCC1OC(n2ccc(=O)[nH]c2=O)CC1F (stereo unspecified) | > 1.6 | 628 |  | > 14 | > 1000 | 37 | 59 | > 87 | 
O=c1ccn(C2C=CC(COC(c3ccccc3)(c3ccccc3)c3ccccc3)O2)c(=O)[nH]1 (stereo unspecified) | 83 | 1.9 | 157 | > 11 | 798 | 44 | 55 | > 66 | 
O=c1ccn([C@H]2C[C@H](O)[C@@H](CO[Si](c3ccccc3)(c3ccccc3)c3ccccc3)O2)c(=O)[nH]1 | 325 |  | 909 |  | > 1000 | 71 | 15 |  | 
CC(C)(C)[Si](C)(C)OCC1C=CC(n2ccc(=O)[nH]c2=O)O1 (stereo unspecified) | 5.6 | 10 | 56.4 | 51 | > 1000 | 110 | 73 |  | 
CC(C)(C)[Si](C)(C)O[C@H]1C[C@H](n2ccc(=O)[nH]c2=O)O[C@@H]1COC(=O)NS(N)(=O)=O | > 4 | 244 | > 1000 | 37 | > 1000 | > 152 | 12 | > 51 | 
O=c1ccn(C2CC(F)C(COC(c3ccccc3)(c3ccccc3)c3ccccc3)O2)c(=O)[nH]1 (stereo unspecified) | 91 | 5 | 457 | 2 | 177 | 29 | 47 |  | 35
CC(C)(C)[Si](OCC1C=CC(n2ccc(=O)[nH]c2=O)O1)(c1ccccc1)c1ccccc1 (stereo unspecified) | > 833 |  |  | 3 | 178 | 33 | 55 |  | 67
NS(=O)(=O)NC(=O)OC[C@H]1O[C@@H](n2ccc(=O)[nH]c2=O)C[C@@H]1O | > 2 | 468 | > 1000 | 20 | 314 | > 194 | 90 | > 65 | 
CCCCCCCCCCCCCCCC(=O)OCC1C=CC(n2ccc(=O)[nH]c2=O)O1 (stereo unspecified) | 1.4 | 256 | 350 | > 11 | > 1000 | > 201 | 113 | > 67 | 
O=c1ccn(C2C=CC(COP(=O)(Oc3ccccc3)Oc3ccccc3)O2)c(=O)[nH]1 (stereo unspecified) | > 10 | 99 | > 1000 | 54 | > 1000 | > 204 | 68 |  | 
CC(C)(C)[Si](OC[C@H]1O[C@@H](n2ccc(=O)[nH]c2=O)C[C@@H]1O)(c1ccccc1)c1ccccc1 | 192 |  | 806 | 6.6 | > 1000 | 45 | 3 |  | 23
O=c1ccn(C2CC(O)C(CNC(c3ccccc3)(c3ccccc3)c3ccccc3)O2)c(=O)[nH]1 (stereo unspecified) | 230 | 0.2 | 46 |  | 304 | 44 | 48 |  | 44
NS(=O)(=O)OCC1C=CC(n2ccc(=O)[nH]c2=O)O1 (stereo unspecified) | > 4 | 254 | > 1000 | 163 | > 1000 | > 311 | > 311 |  | 
O=c1ccn(C2CC(O)C(CNCc3ccccc3)O2)c(=O)[nH]1 (stereo unspecified) | > 9 | 111 | > 1000 | > 16 | > 1000 | > 83 | 17 |  | 
